The values below come from the EternaBench riboswitch data.

The series deals with MS2 coat protein. Kind of series: apparent Kd, MS2 coat protein; higher = weaker binding; RNA-MaP array; FMN 200 µM where present. In outline:
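Two titrations, one without ligand and one with constant ligand, were run with SNAP-549-labelled MS2 coat protein from 0.7 or 1.5 nM, doubling to 3 µM. The targets were designs transcribed by stalled E. coli RNA polymerase on Illumina sequencing-chip clusters, in 100 mM Tris-HCl pH 7.5, 80 mM KCl, 4 mM MgCl2, BSA, DTT, yeast tRNA and Tween-20. The apparent Kd is the median of filtered per-cluster binding-curve fits, with green signal normalised to red-channel RNA signal and control-cluster median Fmax.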

Where [1] appears, read: designed as: OFF switch for flavin mononucleotide, no ligand.
The mark [2] stands for this setting: ligand present: flavin mononucleotide, designed as: OFF switch for flavin mononucleotide.
Where [3] appears, read: designed as: ON switch for flavin mononucleotide, no ligand.
Where [4] appears, read: ligand present: flavin mononucleotide, designed as: ON switch for flavin mononucleotide.

Consider “CGAUAACAUAGUUAUCCGUAACGGACAUGAGGAUCACCCAUGUAGGAUAUGUUACUCAACGGGUAACAGAAGGACAUGAGUCUU”, for which the “apparent Kd” value was 0.0144 µM under setting [1] and 0.0417 µM under setting [2]. As to “CUCAUGAGAGGAUAUACAUGAGGAUCACCCAUGUGGUUAUCUCCUCGGGCUCCAUUACGUAGAAGGCUCAUUUG”, the “apparent Kd” value reads like this: under setting [1], 0.0339 µM; under setting [2], 0.0906 µM.

As to “UGUCGGAGCAGAGGAUAUUACAUGAGGAUCACCCAUGUAUGAACCAAUAGCUGGAAACAGGAAUGUAAGAAGGCUGCUCCGACA”, the “apparent Kd” value turned out to be 0.00617 µM under setting [1] and 0.0301 µM under setting [2]. For “GCGUACAUAUCAGGAUAUCAUUGUAUUGUUUAACUCAGUGUAUACAUGAGGAUCACCCAUGUUCUUGAGAAGGGAUUACUACGC”, the “apparent Kd” value stood at 0.0141 µM under setting [1] and 0.0155 µM under setting [2]. With “GCCAUCGCAUGAGGAUAUGCUCCCGUUUCGGGAGCAGAAGGCAUGUCGUAAGACAUGAGGAUCACCCAUGUAGUUAAGAUGGCA”, the “apparent Kd” value amounted to 0.855 µM under setting [3] and 0.0596 µM under setting [4]. Turning to “GCCAGUUAUGUAGGAUAUGCGCGGCGAGCCUGAGCAGAAGGACAUGAGGAUCACCCAUGUGUUGCGGUCUGAGUACUGAUCGCU”, the “apparent Kd” value under setting [1] is 0.0301 µM and the “apparent Kd” value under setting [2] was determined as 0.155 µM. In the same order, the values of “CAUUAAUUCAUUAUAUUAAUUUUACAGGAUAUGUAACAUGAGGAUCACCCAUGUAUUCAAGGUUAACAGAAGGGUAUAUCUAGU” are 0.0182 µM and 0.014 µM. In the case of “AAUUAGUGUGUGAGGAUAUUGGUGGAAUGACAUAUUAAGAAGGCACAUGAGGAUCACCCAUGUGGGAUGUCACG”, the “apparent Kd” value stood at 0.0109 µM under setting [1] and 0.0136 µM under setting [2]. With “AUUUCGUUAGCAGGAUAUGGACAGGCCUGUCCGUAUUGAGUCAGUAACAUGAGGAUCACCCAUGUCCAGAAGGGCUCGAAGUAG”, the “apparent Kd” value by setting is: under setting [1], 0.00806 µM; under setting [2], 0.0139 µM.

In the case of “AUCAGCUCGUCAGGAUAUACGUCACUGCUUCGGCAGUGUGGUAAGAUAACAUGAGGAUCACCCAUGUAGAAGGGACGAGCUGAU”, the “apparent Kd” value reads like this: under setting [1], 0.0063 µM; under setting [2], 0.0121 µM. As to “UGCAGACGAGGAUAUAGAUUUAAGUACAUGAGGAUCACCCAUGUGCAUAUGUAUUUAGAUUUAGAAGGCGUCUGCU”, the “apparent Kd” value was found to be 0.415 µM under setting [1] and 0.383 µM under setting [2]. With “CUUGUACAUGAGGAUCACCCAUGUUAGGAUAUCUCGCCGUCGGCUUGCCGACGGUAUUAGAGAAGGGACAAGGG”, the “apparent Kd” value under setting [1] was 0.0225 µM and the “apparent Kd” value under setting [2] stood at 0.0267 µM. Taken in the same sequence, the figures for “AUGAAGUCAGGAUAUCGUUAAUUUAGUUGUUUGUAUUAGUUCGAGAAGGGACAUGAGGAUCACCCAUGUAAGUA” were 0.0317 µM and 0.0385 µM. In the case of “AGCAAGUAUACAUGAGGAUCACCCAUGUUUUUUAGGGUUAUCAGAAGGUACAUUUUGAGAUAGAGUAAGGAUAUGAAAUAUGCG”, the “apparent Kd” value is 0.214 µM under setting [3] and 0.13 µM under setting [4]. On to “GCCGAGUGAGGAUAUACAUGAGGAUCACCCAUGUAAACACGAAAGCAAGUGUCCCUCAGUAGAAGGCGCCUGGA”, for which the “apparent Kd” value turned out to be 0.0142 µM under setting [1] and 0.0166 µM under setting [2].

“CGAUUAUUGAUCCAUUUUUACAACAUGAGGAUCACCCAUGUGCAGGAUAUCGUGGUGAUUAACUACGAGAAGGGCAAAUUCACG”: the “apparent Kd” value was 0.123 µM under setting [1] and 0.22 µM under setting [2]. On to “ACAUGAGACUAAGGAUAUGAUGUACCUAUAUGUGACAUGAGGAUCACCCAUGUGGUAAGUAUGACUCAGAAGGUAGAGAUAUGU”, for which the “apparent Kd” value was found to be 0.222 µM under setting [3] and 0.0774 µM under setting [4]. “AGCAGACGAGGAUAUAGAUUUAGAUACAUGAGGAUCACCCAUGUAUAGAUGUAUUUAGAUUUAGAAGGCGUCUGCU”: the “apparent Kd” value under setting [1] was found to be 0.211 µM and the “apparent Kd” value under setting [2] was determined as 0.221 µM. As to “UGUAACCGAGGAUAUACAUGAGGAUCACCCAUGUAAUGUAGUAUAGUGUGUGUGAGGUGUAGAAGGUGGGAUGU”, the “apparent Kd” value is 0.0934 µM under setting [1] and 0.0972 µM under setting [2]. With “AUGAGAAAAGCAGGAUAUCUAUUGGCUCAGAAACAUGAGGAUCACCCAUGUAGAGAAGGGCUAAGACCGACUCUUCGGAGUUGA”, the “apparent Kd” value reads like this: under setting [1], 0.00568 µM; under setting [2], 0.00651 µM.

For the sequence “UGGCUACAUGAGGAUCACCCAUGUCAGGAUAUGCCGUUGGAUUGACAUCGUCGUACGGGUAGAAGGGACUGCGU”, the “apparent Kd” value is 0.0598 µM under setting [1] and 0.0583 µM under setting [2]. As to “GGCGAACAGGCUAACAUGAGGAUCACCCAUGUGGACUCAUGGUAGGAUAUCGGGAAGGAGGAAACCGAGAAGGGCCGGUGAGCG”, the “apparent Kd” value is 0.158 µM under setting [3] and 0.0395 µM under setting [4]. As for “AUUUUGUCAGGAUAUGACUAGUAGCACGAAAGUGCUACUACUUAGAAGGGACAUGAGGAUCACCCAUGUAUUCC”, the “apparent Kd” value under setting [1] turned out to be 0.0152 µM and the “apparent Kd” value under setting [2] worked out at 0.0161 µM. For “GGGCCAACAUGAGGAUCACCCAUGUAGGAUAUCGCUAUUGUAAUCAUGAAACAUGAUUACAAUAGCGAGAAGGACAUAUGCAAA”, the “apparent Kd” value by setting is: under setting [1], 0.007 µM; under setting [2], 0.0077 µM. In the case of “GCCAGGAUGUAAGGAUAUGCUGAGGAAUACUCAGCAGAAGGUACAUGAGGAUCACCCAUGUAAUCCUAAUAAUAAUAACCUGGC”, the “apparent Kd” value runs as follows: under setting [1], 0.0111 µM; under setting [2], 0.0166 µM. In the same order, the values of “CGAUAUUAUAGAGGAUAUGUUUAACAUGAGGAUCACCCAUGUGAGGUGGAAUUAAUGUAUUACUUACAGAAGGCUAUACAAUCG” are 0.316 µM and 0.432 µM. Consider “GGUAGACAAAGUCUACCAUUACGAACAUGAGGAUCACCCAUGUAGGAUAUGCUACUCAAAGAGUAGCAGAAGGACAUGUGUCUU”, for which the “apparent Kd” value is, setting by setting: under setting [1], 0.0298 µM; under setting [2], 0.143 µM. For the sequence “UGUAUGGACAGAGGAUAUACGGAUAGGAUCUACUAUCAAACAAGUCCUACAUGAGGAUCACCCAUGUAGAAGGCUGUCCAUACU”, the “apparent Kd” value under setting [1] came out at 0.0164 µM and the “apparent Kd” value under setting [2] was 0.0227 µM.

For the sequence “UUACUAUAACAGAAGGGUAGAUAAUAUAUAAAUGCAGGAUAUGUUACAUGAGGAUCACCCAUGUUUCACCCACAUGAGGAUCAC”, the “apparent Kd” value came out at 0.0279 µM under setting [1] and 0.0554 µM under setting [2]. Taken in the same sequence, the figures for “GAUCCACAUGAGGAUCACCCAUGUGAGGAUAUGAUACUAUGUACUUCGGUACAUAGUAUCAGAAGGCAUAUUGA” were 0.044 µM and 0.0757 µM. In the case of “GGUACCAUCGCAGGAUAUGCUAUCCUUUGGGUAGCAGAAGGGUGAUAACAUGAGGAUCACCCAUGUGGUACCGGGCGUGAGCCC”, the “apparent Kd” value reads like this: under setting [3], 0.0971 µM; under setting [4], 1.21 µM. With “AUAUAUAUAAGGAAGGAUAUCUUAGAAAAAACAUGAGGAUCACCCAUGUAAAUAAAGAAUAAAUGGGAGAAGGUCCAUAUAUAUA”, the “apparent Kd” value was 0.0301 µM under setting [3] and 0.0163 µM under setting [4].

In the case of “GCGUUCUUGUAGAAGGUACUUUCGACAUCUUAUAAACGCUUGACACAUGAGGAUCACCCAUGUUGUAAGGAUAUACAUGAACGC”, the “apparent Kd” value by setting is: under setting [3], 0.00661 µM; under setting [4], 0.00641 µM. Take “CAGGGUAGAGGAUAUACGUAGGUACAGAUCCGUGUGAUCCUACAUGAGGAUCACCCAUGUAGAAGGCUAGCCUG”: the “apparent Kd” value came out at 0.305 µM under setting [1] and 0.0259 µM under setting [2]. In the case of “UUAGCAUACCGAGGAUAUUCAUAUAAUAAAUAAACAUGAGGAUCACCCAUGUGGCGAAAGCCUAGGGAGAAGGCGGAAUGCUAA”, the “apparent Kd” value stood at 0.22 µM under setting [3] and 0.022 µM under setting [4]. Take “AUUCCUAGUGUUAGGAUAUGCGACGGGUGACCGUUGCAGAAGGAACAUGAGGAUCACCCAUGUUUAAUAAAAUC”: the “apparent Kd” value is, setting by setting: under setting [1], 0.0156 µM; under setting [2], 0.0807 µM. Consider “GGGUACAUCGGAGGAUAUCAUGUAAAUACAUGAGGAUCACCCAUGUAGAUGGAGACAUCGGAGAUUGAGAAGGCCGAUGUACCG”, for which the “apparent Kd” value is, setting by setting: under setting [3], 0.00769 µM; under setting [4], 0.00584 µM. With “GCUGACGUAGGAUAUCAAUAGCCUCACAUGAGGAUCACCCAUGUCGGUAGGUGUACUGGAUGAGAAGGACGUCGUU”, the “apparent Kd” value came out at 0.0383 µM under setting [1] and 0.0239 µM under setting [2]. As to “GGGUUCAUGUAAGGAUAUGUAUUGUUAAUCGGAGCAGAAGGUACAUGAGGAUCACCCAUGUCAACCUAGAGCAAGGCUUCUUAG”, the “apparent Kd” value by setting is: under setting [1], 0.0197 µM; under setting [2], 0.058 µM. As for “AGUGUGUGGCAGGAUAUUCUGUUGGUUAGGACAGAAGAAGGGUCUACAUGAGGAUCACCCAUGUAAGCGGUUGA”, the “apparent Kd” value was 0.251 µM under setting [1] and 0.428 µM under setting [2]. With “GGUCUGCGAGGAUAUACAUGAGGAUCACCCAUGUGCGAGAUACUAGUGAGGUCGAUUGGUAGAAGGCGCGGACA”, the “apparent Kd” value was 0.105 µM under setting [1] and 0.0666 µM under setting [2]. Regarding “GCGGUACAUGAGGAUCACCCAUGUCAGGAUAUCCGCUGUUUGUCGAUUGGCAGGCGGUGGAGAAGGGACCUCGC”, the “apparent Kd” value was 0.0975 µM under setting [1] and 0.0985 µM under setting [2]. On to “UAUAUAUAGUAAGGAUAUGUAUAUAUAUUAUAAACAGAAGGUACUGACAUGAGGAUCACCCAUGUUUUAGUGUGGGCAUGUAGA”, for which the “apparent Kd” value by setting is: under setting [1], 0.0751 µM; under setting [2], 0.0961 µM.

Regarding “UACGAUGUACAUGAGGAUCACCCAUGUCAUAUGCCCGUGACACAGGAUAUCCAGGAUAGGCCAAAGGAGAAGGGUGAUCCGCGG”, the “apparent Kd” value is, setting by setting: under setting [3], 0.0669 µM; under setting [4], 0.139 µM. Take “CUAGCGGAUGUAGGAUAUCGGACUGUUUCAGUCUGAGAAGGACAUGAGGAUCACCCAUGUAUUGCUGCGUGAGUAGCACGCUAG”: the “apparent Kd” value by setting is: under setting [1], 0.0191 µM; under setting [2], 0.0302 µM. Turning to “AGACUGCGUAGAAUUAGCAGCUGACAGGAUAUGACAUGAGGAUCACCCAUGUGAAAUAAGAAGGGUCAGAAGGGUCACGACACA”, the “apparent Kd” value reads like this: under setting [1], 0.0117 µM; under setting [2], 0.00998 µM.

Regarding “CCGACGCAAGCAGGAUAUCUACUGGCGAUGGUACAUGAGGAUCACCCAUGUAGAGAAGGGCUAAGUGGAAGGAUGAUUUAAAAG”, the “apparent Kd” value reads like this: under setting [1], 0.113 µM; under setting [2], 0.097 µM.

With “UGGACCGAGCUAUCGGUUGACUGGGAGGAUAUGACAUGAGGAUCACCCAUGUGGGAUCUAAAUUGUCAGAAGGCUCGUUCUGGG”, the “apparent Kd” value under setting [2] is 0.234 µM.

As a reminder, the apparent Kd is a dissociation constant that holds for the conditions of the assay.
